Assay results pooled from the literature.
Lines come from different studies, so protocols differ. Converted amounts (≈) assume the structure as drawn.

Compound	tested on	test	test system	setting	endpoint	result
CC(C)c1nn(-c2nc3ccc(Br)cc3s2)c2c1C(=O)c1ccccc1-2	Staphylococcus aureus	microbial growth, well diffusion	NCIM5021	125 µg/mL	inhibition zone	11 mm
c1cc(Nc2nccc(NC3CCCCC3)n2)cc(N2CCOCC2)c1	MV4-11	cell growth or viability, ATP luminescence		72 h	EC50	369 nM
CCCS(=O)(=O)Nc1ccc(F)c(C(=O)c2c[nH]c3ncc(Cl)cc23)c1F	Staphylococcus aureus	microbial growth	NCTC8325		MIC	> 30 µM
c1ccc(-c2ccc(Nc3nccc(NC4CCCCC4)n3)cc2)nc1	MV4-11	cell growth or viability, ATP luminescence		72 h	EC50	41 nM
Cc1cc(NC(=O)Nc2ccc3c(c2)OC(F)(F)O3)ccc1Cl	Staphylococcus aureus	microbial growth	NCTC8325		MIC	0.5 µM (≈ 0.17 µg/mL)
Cc1nn(-c2nc3ccc(Br)cc3s2)c2c1C(=O)c1ccccc1-2	Staphylococcus aureus	microbial growth, well diffusion	NCIM5021	250 µg/mL	inhibition zone	11 mm
c1cncc(-c2cccc(Nc3nccc(NC4CCC4)n3)c2)c1	MV4-11	cell growth or viability, ATP luminescence		72 h	EC50	> 17000 nM
COC(C)(C)CCC[C@](C)(O)[C@H]1CC[C@]2(C)[C@@H]1[C@H](O)C[C@@H]1[C@@]3(C)CC[C@H](O)C(C)(C)[C@@H]3CC[C@]12C	BEAS-2B	cell growth or viability		25 µM, 24 h	inhibition	~50%
O=C1NC(=S)N/C1=C\c1ccc(-c2ccc(N(c3ccccc3)c3ccccc3)cc2)cc1	Staphylococcus aureus	microbial killing, broth dilution	ATCC25923		MBC	> 1000 µg/mL
CC(C)Cc1nn(-c2nc3ccc(Br)cc3s2)c2c1C(=O)c1ccccc1-2	Staphylococcus aureus	microbial growth, well diffusion	NCIM5021	500 µg/mL	inhibition zone	14 mm
CC(C)Nc1ccnc(Nc2cccc(-c3ncco3)c2)n1	MV4-11	cell growth or viability, ATP luminescence		72 h	EC50	1060 nM
CNC(=O)c1cc(Oc2ccc(NC(=O)Nc3cc(C(C)(C)C)nn3-c3ccc4ncccc4c3)c(F)c2)ccn1	Staphylococcus aureus	microbial growth	NCTC8325		MIC	> 30 µM
COc1ccc2nc(-n3nc(C)c4c3-c3ccccc3C4=O)sc2c1	Staphylococcus aureus	microbial growth, well diffusion	NCIM5021	500 µg/mL	inhibition zone	12 mm
NC(=O)c1ccc(-c2nc(-c3ccccn3)c(-c3ccc4c(c3)OCO4)[nH]2)cc1	Staphylococcus aureus	microbial growth	NCTC8325		MIC	> 30 µM
CC(C)(C)Nc1ccnc(Nc2cccc(-c3cccnc3)c2)n1	MV4-11	cell growth or viability, ATP luminescence		72 h	EC50	25 nM
Cc1ccc2nc(-n3nc(C(C)C)c4c3-c3ccccc3C4=O)sc2c1	Staphylococcus aureus	microbial growth, well diffusion	NCIM5021	250 µg/mL	inhibition zone	13 mm
COc1ccc(-c2ccc3c(N4CCOC[C@@H]4C)nc(N4CCOC[C@@H]4C)nc3n2)cc1CO	Staphylococcus aureus	microbial growth	NCTC8325		MIC	> 30 µM
